Assay results published in ChEMBL document CHEMBL1649351, “Synthesis, in vitro antimicrobial and in vivo antitumor evaluation of novel pyrimidoquinolines and its nucleoside derivatives” (Eur J Med Chem, 2011).

How the values were obtained:
[1] = tested on: HeLa; assay: Antitumor activity against human HeLa cells xenografted in Swiss albino mouse assessed as increase of mouse survival at 10 ug/kg, ip for 10 days (reference value: 22 +/- 1.90 day); type: functional
[2] = tested on: HeLa; assay: Antitumor activity against human HeLa cells xenografted in Swiss albino mouse assessed as increase mouse life span at 10 ug/kg, ip for 10 days relative to control; type: functional
[3] = tested on: HepG2; assay: Antitumor activity against human HepG2 cells xenografted in Swiss albino mouse assessed as increase of mouse survival at 10 ug/kg, ip for 10 days (reference value: 22 +/- 1.90 day); type: functional
[4] = tested on: Pseudomonas aeruginosa; assay: Antibacterial activity against Pseudomonas aeruginosa at 50 mg/disk after 24 to 28 hrs by agar disk diffusion method; type: functional
[5] = tested on: Escherichia coli; assay: Antibacterial activity against Escherichia coli at 50 mg/disk after 24 to 28 hrs by agar disk diffusion method; type: functional
[6] = tested on: Lactococcus lactis; assay: Antibacterial activity against Streptococcus lactis at 50 mg/disk after 24 to 28 hrs by agar disk diffusion method; type: functional
[7] = tested on: Mus musculus; assay: Acute toxicity in human HeLa cells xenografted ip dosed Swiss albino mouse assessed as mortality measured up to 2 weeks; type: organism-based; details: in vivo, 336 h
How it was run: (§1)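 Adult Swiss albino mice were fasted 12 h and randomised into groups of 10. Each group got one i.p. dose from a graded series, given at 1 ml/kg body weight; controls got vehicle alone. Food and water were returned right after dosing. Mortality was followed for up to two weeks, and LD50 was taken as the dose giving 50% mortality.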

[8] = tested on: Mus musculus; assay: Acute toxicity in human HepG2 cells xenografted ip dosed Swiss albino mouse assessed as mortality measured up to 2 weeks; type: organism-based; details: in vivo, 336 h; how it was run: as §1
[9] = tested on: Bacillus subtilis; assay: Antibacterial activity against Bacillus subtilis at 50 mg/disk after 24 to 28 hrs by agar disk diffusion method; type: functional
[10] = tested on: Nakaseomyces glabratus; assay: Antifungal activity against Candida glabrata at 50 mg/disk after 5 days by agar disk diffusion method; type: functional
[11] = tested on: Candida albicans; assay: Antifungal activity against Candida albicans at 50 mg/disk after 5 days by agar disk diffusion method; type: functional
[12] = tested on: HepG2; assay: Antitumor activity against human HepG2 cells xenografted in Swiss albino mouse assessed as increase mouse life span at 10 ug/kg, ip for 10 days relative to control; type: functional

| Molecule | Survival [1] [days] | Activity [2] [%] | Survival [3] [days] | diameter of the inhibition zone (DIZ) [4] [mm] | diameter of the inhibition zone (DIZ) [5] [mm] | diameter of the inhibition zone (DIZ) [6] [mm] | LD50 [7] [mg/kg] | LD50 [8] [mg/kg] | diameter of the inhibition zone (DIZ) [9] [mm] | diameter of the inhibition zone (DIZ) [10] [mm] | diameter of the inhibition zone (DIZ) [11] [mm] | Activity [12] [%] | inhibition zone (IZ) [10] [mm] |
| --- | --- | --- | --- | --- | --- | --- | --- | --- | --- | --- | --- | --- | --- |
| CC1(C)CC(=O)C2=C(C1)Nc1nc(N/N=C\c3ccc(Cl)cc3)[nH]c(=O)c1C2c1ccc([N+](=O)[O-])cc1 (configuration not stated) | 32 | 50 | 37 | 17 | 18 | 17 | 0.09 | 0.096 | 16 | 6 | 7 | 53 |  |
| CSc1nc2c(c(=O)n1C)C(c1ccc([N+](=O)[O-])cc1)C1=C(CC(C)(C)CC1=O)N2 (configuration not stated) | 28 | 48 | 34 | 14 | 15 | 13 | 0.111 | 0.098 | 15 | 6 | 8 | 50 |  |
| CSc1nc2c(c(=O)n1C)C(c1ccc([N+](=O)[O-])cc1)C1=C(CC(C)(C)CC1Cl)N2 (configuration not stated) | 31 | 45 | 33 | 14 | 15 | 13 | 0.103 | 0.1 | 14 | 9 | 10 | 48 |  |
| CSc1nc2c(c(=O)[nH]1)C(c1ccc([N+](=O)[O-])cc1)C1=C(CC(C)(C)CC1=O)N2[C@@H]1O[C@H](COC(C)=O)[C@@H](OC(C)=O)[C@H](OC(C)=O)[C@H]1OC(C)=O (some centres not stated) | 37 | 61 | 36 | 22 | 23 | 20 | 0.111 | 0.109 | 20 | 8 | 8 | 66 |  |
| CC1(C)CC(=O)C2=C(C1)Nc1nc(Nn3c(=O)c4cc5c(=O)n(Nc6nc7c(c(=O)[nH]6)C(c6ccc([N+](=O)[O-])cc6)C6=C(CC(C)(C)CC6=O)N7)c(=O)c5cc4c3=O)[nH]c(=O)c1C2c1ccc([N+](=O)[O-])cc1 (configuration not stated) | 29 | 53 | 38 | 22 | 23 | 25 | 0.099 | 0.099 | 22 | 12 | 13 | 58 |  |
| CSc1nc2c(c(=O)[nH]1)C(c1ccc([N+](=O)[O-])cc1)C1=C(CC(C)(C)CC1=O)N2[C@@H]1O[C@H](COC(C)=O)[C@@H](OC(C)=O)[C@@H]1OC(C)=O (some centres not stated) |  |  |  | 23 | 21 | 20 |  |  | 19 | 9 | 8 |  |  |
| CSc1nc2c(c(=O)[nH]1)C(c1ccc([N+](=O)[O-])cc1)C1=C(CC(C)(C)CC1=O)N2[C@@H]1OC[C@@H](O)[C@@H](O)[C@@H]1O (some centres not stated) | 38 | 66 | 37 | 23 | 24 | 18 | 0.116 | 0.11 | 20 | 8 | 7 | 60 |  |
| CSc1nc2c(c(=O)[nH]1)C(c1ccc([N+](=O)[O-])cc1)C1=C(CC(C)(C)CC1=O)N2[C@@H]1O[C@H](CO)[C@H](O)[C@H](O)[C@H]1O (some centres not stated) |  |  |  | 22 | 22 | 20 |  |  | 21 | 7 | 8 |  |  |
| CC1(C)CC(=O)C2=C(C1)Nc1nc3n(N)c(-c4ccccc4)cn3c(=O)c1C2c1ccc([N+](=O)[O-])cc1 (configuration not stated) |  |  |  | 23 | 23 | 20 |  |  | 20 | 6 | 8 |  |  |
| Cc1n[nH]c2nc3c(c(=O)n12)C(c1ccc([N+](=O)[O-])cc1)C1=C(CC(C)(C)CC1=O)N3 (configuration not stated) |  |  |  | 22 | 18 | 21 |  |  | 18 | 11 | 11 |  |  |
| CC1(C)CC(=O)C2=C(C1)Nc1nc(N/N=C\c3ccccc3)[nH]c(=O)c1C2c1ccc([N+](=O)[O-])cc1 (configuration not stated) |  |  |  | 16 | 17 | 18 |  |  | 17 | 6 | 7 |  |  |
| CC1(C)CC(=O)C2=C(C1)Nc1nc(N)[nH]c(=O)c1C2c1ccc([N+](=O)[O-])cc1 (configuration not stated) | 31 | 50 | 35 | 23 | 27 | 20 | 0.09 | 0.095 | 25 | 9 | 9 | 49 |  |
| CC1(C)CC(=O)C2=C(C1)Nc1nc3[nH]nnn3c(=O)c1C2c1ccc([N+](=O)[O-])cc1 (configuration not stated) |  |  |  | 19 | 20 | 18 |  |  | 23 | 10 | 12 |  |  |
| CC1(C)CC(=O)C2=C(C1)Nc1nc3[nH]ncn3c(=O)c1C2c1ccc([N+](=O)[O-])cc1 (configuration not stated) | 30 | 51 | 31 | 18 | 19 | 20 | 0.098 | 0.1 | 20 | 9 | 9 | 55 |  |
| CSc1nc2c(c(=O)[nH]1)C(c1ccc([N+](=O)[O-])cc1)C1=C(CC(C)(C)CC1=O)N2[C@@H]1O[C@H](COC(C)=O)[C@H](OC(C)=O)[C@H](OC(C)=O)[C@H]1OC(C)=O (some centres not stated) |  |  |  | 23 | 25 | 19 |  |  | 20 | 8 | 7 |  |  |
| CSc1nc2c(c(=O)[nH]1)C(c1ccc([N+](=O)[O-])cc1)C1=C(CC(C)(C)CC1=O)N2 (configuration not stated) |  |  |  | 14 | 13 | 14 |  |  | 13 | 8 | 7 |  |  |
| NYSTATIN |  |  |  |  |  |  |  |  |  |  |  |  | 20 |
| COc1ccc(/C=N\Nc2nc3c(c(=O)[nH]2)C(c2ccc([N+](=O)[O-])cc2)C2=C(CC(C)(C)CC2=O)N3)cc1 (configuration not stated) |  |  |  | 16 | 17 | 16 |  |  | 15 | 8 | 7 |  |  |
| CC1(C)CC(=O)C2=C(C1)Nc1nc3[nH]nc(-c4ccc(Cl)cc4)n3c(=O)c1C2c1ccc([N+](=O)[O-])cc1 (configuration not stated) | 34 | 57 | 36 | 17 | 18 | 15 | 0.089 | 0.095 | 18 | 7 | 9 | 51 |  |
| CCn1cc(C(=O)O)c(=O)c2ccc(C)nc21 [NALIDIXIC ACID] |  |  |  | 25 | 25 | 25 |  |  | 25 |  |  |  |  |
